According to PubChem BioAssay AID504511 (The Scripps Research Institute Molecular Screening Center, 2011):
Activity calls are given as the source filed them.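 The calls were made as follows: active = cytotoxic compound whose concentration leaving half the cells alive is below 5 µM in either medium; inactive = the rest.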

Test: viability loss of mouse T cells – cell-based, absorbance, serum-free and serum media, cytotoxicity control for PAFAH2 inhibitor project, late-stage follow-up (AID 504511)
Conditions: BW5147 murine T cells viability, WST-1 absorbance
Procedure, shortened: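 Test system: BW5147-derived murine T cells; buffer or medium: RPMI without or with fetal calf serum; compound: Seven-point fivefold dilution series, top final dose 50 µM; incubation: 48 h cell exposure, 37 °C; measured by: colorimetric WST-1 formazan absorbance; read-out: half-cytotoxic concentration as > highest dose retaining >50% survival; repeats: quadruplicate wells per concentration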

Compound | CC50 (serum-free media) | CC50 (with FCS)
O=C(N1CCCC1)n1ncc(-c2ccc(Oc3ccccc3)cc2)n1 | 48 µM (inactive) | > 50 µM (inactive)
O=C(N1CCCC1)n1ncc(-c2ccc(-c3ccccc3)cc2)n1 | 35 µM (inactive) | > 50 µM (inactive)
